Source: ChEMBL document CHEMBL1142454, “Synthesis and evaluation of novel 4-amino-4,6-androstadiene-3,17-dione: an analog of formestane” (2008)

Tests used:
Type in all cases: functional
Design in all cases: scale not given: the % may be the effect or the level left
OVCAR-8 = assay: Antitumor activity against human OVCAR8 cells assessed as reduction of cell growth at 10 uM after 48 hrs by SRB assay
In short: (§1)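 NCI 60-cell-line primary screen, single dose 10^-5 M (final). Cells grown in RPMI 1640 with 5% FBS and 2 mM L-glutamine, seeded at 5000–40,000 cells/well and preincubated 24 h at 37 °C, 5% CO2. Compound is dissolved in DMSO, diluted in medium with gentamicin, and exposed 48 h. Cells are fixed with 10% TCA (final) and stained with 0.4% SRB; absorbance is read at 515 nm. Readout is growth percentage.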

SR = assay: Antitumor activity against human SR cells assessed as reduction of cell growth at 10 uM after 48 hrs by SRB assay
In short: (§2)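 NCI-60 one-dose primary screen at 10^-5 M final. Cells grown in RPMI 1640 with 5% FBS and 2 mM L-glutamine, plated at 5000–40,000 cells/well and preincubated 24 h at 37 °C, 5% CO2. Drug stocks in DMSO, diluted in medium with gentamicin. Exposure 48 h, then fixed in situ with TCA (10% final) for 60 min at 4 °C. Stained with 0.4% SRB in 1% acetic acid, bound dye solubilized in 10 mM trizma base, absorbance read at 515 nm. Reported as mean growth percent; negative values indicate cell kill.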

SF-295 = assay: Antitumor activity against human SF-295 cells assessed as reduction of cell growth at 10 uM after 48 hrs by SRB assay; in short: as §1
NCI-H460 = assay: Antitumor activity against human NCI-H460 cells assessed as reduction of cell growth at 10 uM after 48 hrs by SRB assay; in short: as §1
OVCAR-4 = assay: Antitumor activity against human OVCAR4 cells assessed as reduction of cell growth at 10 uM after 48 hrs by SRB assay; in short: as §1
CCRF-CEM = assay: Antitumor activity against human CCRF-CEM cells assessed as reduction of cell growth at 10 uM after 48 hrs by SRB assay; in short: as §1
Malme-3M = assay: Antitumor activity against human MALME-3M cells assessed as reduction of cell growth at 10 uM after 48 hrs by SRB assay; in short: as §1
OVCAR-3 = assay: Antitumor activity against human OVCAR-3 cells assessed as reduction of cell growth at 10 uM after 48 hrs by SRB assay; in short: as §1
M14 = assay: Antitumor activity against human M14 cells assessed as reduction of cell growth at 10 uM after 48 hrs by SRB assay; in short: as §1
UACC-62 = assay: Antitumor activity against human UACC-62 cells assessed as reduction of cell growth at 10 uM after 48 hrs by SRB assay; in short: as §2
OVCAR-5 = assay: Antitumor activity against human OVCAR5 cells assessed as reduction of cell growth at 10 uM after 48 hrs by SRB assay; in short: as §1
[1] = Antitumor activity against human HCT 116 cells assessed as reduction of cell growth at 10 uM after 48 hrs by SRB assay; in short: as §1
LOX IMVI = assay: Antitumor activity against human LOXIMVI cells assessed as reduction of cell growth at 10 uM after 48 hrs by SRB assay; in short: as §1
NCI-H23 = assay: Antitumor activity against human NCI-H23 cells assessed as reduction of cell growth at 10 uM after 48 hrs by SRB assay; in short: as §1
MCF7 [2] = assay: Antitumor activity against human MCF7 cells assessed as reduction of cell growth at 10 uM after 48 hrs by SRB assay; in short: as §1
KM12 = assay: Antitumor activity against human KM12 cells assessed as reduction of cell growth at 10 uM after 48 hrs by SRB assay; in short: as §1
U-251 = assay: Antitumor activity against human U251 cells assessed as reduction of cell growth at 10 uM after 48 hrs by SRB assay; in short: as §2
SK-MEL-2 = assay: Antitumor activity against human SK-MEL-2 cells assessed as reduction of cell growth at 10 uM after 48 hrs by SRB assay; in short: as §1
CAKI-1 = assay: Antitumor activity against human Caki-1 cells assessed as reduction of cell growth at 10 uM after 48 hrs by SRB assay; in short: as §1
UO-31 = assay: Antitumor activity against human UO-31 cells assessed as reduction of cell growth at 10 uM after 48 hrs by SRB assay; in short: as §2
PC-3 = assay: Antitumor activity against human PC-3 cells assessed as reduction of cell growth at 10 uM after 48 hrs by SRB assay; in short: as §1
SK-MEL-5 = assay: Antitumor activity against human SK-MEL-5 cells assessed as reduction of cell growth at 10 uM after 48 hrs by SRB assay; in short: as §1
COLO 205 = assay: Antitumor activity against human COLO205 cells assessed as reduction of cell growth at 10 uM after 48 hrs by SRB assay; in short: as §1
EKVX = assay: Antitumor activity against human EKVX cells assessed as reduction of cell growth at 10 uM after 48 hrs by SRB assay; in short: as §1
DU-145 = assay: Antitumor activity against human DU145 cells assessed as reduction of cell growth at 10 uM after 48 hrs by SRB assay; in short: as §1
BT-549 = assay: Antitumor activity against human BT-549 cells assessed as reduction of cell growth at 10 uM after 48 hrs by SRB assay; in short: as §1
SNB-75 = assay: Antitumor activity against human SNB75 cells assessed as reduction of cell growth at 10 uM after 48 hrs by SRB assay; in short: as §1
MDA-MB-231 = assay: Antitumor activity against human MDA-MB-231/ATCC cells assessed as reduction of cell growth at 10 uM after 48 hrs by SRB assay; in short: as §1
SK-MEL-28 = assay: Antitumor activity against human SK-MEL-28 cells assessed as reduction of cell growth at 10 uM after 48 hrs by SRB assay; in short: as §1
MDA-MB-435 = assay: Antitumor activity against human MDA-MB-435 cells assessed as reduction of cell growth at 10 uM after 48 hrs by SRB assay; in short: as §1
K562 = assay: Antitumor activity against human K-562 cells assessed as reduction of cell growth at 10 uM after 48 hrs by SRB assay; in short: as §1
MCF7 [3] = assay: Antitumor activity against human doxorubicin-resistant MCF7 cells assessed as reduction of cell growth at 10 uM after 48 hrs by SRB assay; in short: as §2
SF-539 = assay: Antitumor activity against human SF-539 cells assessed as reduction of cell growth at 10 uM after 48 hrs by SRB assay; in short: as §1
SW-620 = assay: Antitumor activity against human SW620 cells assessed as reduction of cell growth at 10 uM after 48 hrs by SRB assay; in short: as §2
HOP-92 = assay: Antitumor activity against human HOP-92 cells assessed as reduction of cell growth at 10 uM after 48 hrs by SRB assay; in short: as §1
MOLT-4 = assay: Antitumor activity against human MOLT-4 cells assessed as reduction of cell growth at 10 uM after 48 hrs by SRB assay; in short: as §1
UACC-257 = assay: Antitumor activity against human UACC-257 cells assessed as reduction of cell growth at 10 uM after 48 hrs by SRB assay; in short: as §2

SMILES: C[C@]12CCC(=O)C(Oc3ccccc3)=C1CC[C@@H]1[C@@H]2CC[C@]2(C)C(=O)CC[C@@H]12
- Activity (OVCAR-8): 93.48%
- Activity (SR): 66.91%
- Activity (SF-295): 124.31%
- Activity (NCI-H460): 77.42%
- Activity (OVCAR-4): 100.72%
- Activity (CCRF-CEM): 90.45%
- Activity (Malme-3M): 120.52%
- Activity (OVCAR-3): 121.39%
- Activity (M14): 102.62%
- Activity (UACC-62): 87.46%
- Activity (OVCAR-5): 97.47%
- Activity [1]: 99.87%
- Activity (LOX IMVI): 101.44%
- Activity (NCI-H23): 97.57%
- Activity (MCF7 [2]): 103.22%
- Activity (KM12): 115.72%
- Activity (U-251): 91.35%
- Activity (SK-MEL-2): 82.37%
- Activity (CAKI-1): 112.48%
- Activity (UO-31): 76.98%
- Activity (PC-3): 89.25%
- Activity (SK-MEL-5): 94.23%
- Activity (COLO 205): 115.44%
- Activity (EKVX): 104.06%
- Activity (DU-145): 107.32%
- Activity (BT-549): 110.1%
- Activity (SNB-75): 91.11%
- Activity (MDA-MB-231): 109.86%
- Activity (SK-MEL-28): 119.81%
- Activity (MDA-MB-435): 113.61%
- Activity (K562): 86.08%
- Activity (MCF7 [3]): 90.34%
- Activity (SF-539): 106.75%
- Activity (SW-620): 120.45%
- Activity (HOP-92): 87.06%
- Activity (MOLT-4): 105.63%
- Activity (UACC-257): 108.45%
